Assays:
[1] = target: Ribosomal protein S6 kinase alpha-3 (Homo sapiens) (UniProt P51812); assay: Binding affinity to wild-type human partial length C-terminal RSK2 kinase domain 2 (V402 to S715 residues) expressed in mammalian expression system assessed as residual binding level at 1 uM by Kinomescan method relative to control
[2] = target: Tyrosine-protein kinase JAK1 (Homo sapiens) (UniProt P23458); assay: Binding affinity to wild-type human partial length JAK1 JH1 catalytic domain (V856 to K1154 residues) expressed in bacterial expression system assessed as residual binding level at 1 uM by Kinomescan method relative to control
[3] = target: Ephrin type-B receptor 2 (Homo sapiens) (UniProt P29323); assay: Binding affinity to wild-type human partial length EPHB2 (I597 to L902 residues) expressed in bacterial expression system assessed as residual binding level at 1 uM by Kinomescan method relative to control
How it was run: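 Active-site-directed competition binding panel of 468 kinases (KinomeScan), compound at 1 μM. The read-out is kinase remaining bound, given as a percentage of the DMSO control. […]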

[4] = target: Mitogen-activated protein kinase kinase kinase 7 (Homo sapiens) (UniProt O43318); assay: Binding affinity to wild-type human partial length TAK1 (M1 to Q303 residues) expressed in mammalian expression system assessed as residual binding level at 1 uM by Kinomescan method relative to control
How it was run: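 Active site-directed competition binding panel (KinomeScan, 468 kinases). Test compound at 1 μM. Read-out is kinase binding remaining versus DMSO control, expressed as percent of control. Scores above 35% are treated as weak binding.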

Sequence of Ribosomal protein S6 kinase alpha-3 (Homo sapiens) (P51812 whole entry, the tested form may be a part): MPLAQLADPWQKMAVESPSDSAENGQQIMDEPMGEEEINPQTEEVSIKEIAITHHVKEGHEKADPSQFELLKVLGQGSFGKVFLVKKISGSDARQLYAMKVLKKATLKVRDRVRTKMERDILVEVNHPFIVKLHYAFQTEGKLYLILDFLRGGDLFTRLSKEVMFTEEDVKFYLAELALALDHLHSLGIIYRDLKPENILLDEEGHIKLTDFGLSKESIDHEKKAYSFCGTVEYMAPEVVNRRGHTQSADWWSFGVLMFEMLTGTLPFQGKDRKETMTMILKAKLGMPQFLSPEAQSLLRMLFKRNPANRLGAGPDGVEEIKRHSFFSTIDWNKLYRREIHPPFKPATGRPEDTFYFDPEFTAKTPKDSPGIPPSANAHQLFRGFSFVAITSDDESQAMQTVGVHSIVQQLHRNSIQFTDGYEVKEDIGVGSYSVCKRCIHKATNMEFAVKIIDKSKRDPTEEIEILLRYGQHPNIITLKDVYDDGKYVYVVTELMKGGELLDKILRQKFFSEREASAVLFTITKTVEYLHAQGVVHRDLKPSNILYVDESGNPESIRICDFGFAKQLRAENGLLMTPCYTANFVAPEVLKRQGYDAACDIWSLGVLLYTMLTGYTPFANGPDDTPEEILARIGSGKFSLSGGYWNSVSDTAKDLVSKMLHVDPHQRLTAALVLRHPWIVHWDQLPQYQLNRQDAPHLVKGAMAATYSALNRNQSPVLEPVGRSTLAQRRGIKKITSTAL
Sequence of Ephrin type-B receptor 2 (Homo sapiens) (P29323 whole entry, the tested form may be a part): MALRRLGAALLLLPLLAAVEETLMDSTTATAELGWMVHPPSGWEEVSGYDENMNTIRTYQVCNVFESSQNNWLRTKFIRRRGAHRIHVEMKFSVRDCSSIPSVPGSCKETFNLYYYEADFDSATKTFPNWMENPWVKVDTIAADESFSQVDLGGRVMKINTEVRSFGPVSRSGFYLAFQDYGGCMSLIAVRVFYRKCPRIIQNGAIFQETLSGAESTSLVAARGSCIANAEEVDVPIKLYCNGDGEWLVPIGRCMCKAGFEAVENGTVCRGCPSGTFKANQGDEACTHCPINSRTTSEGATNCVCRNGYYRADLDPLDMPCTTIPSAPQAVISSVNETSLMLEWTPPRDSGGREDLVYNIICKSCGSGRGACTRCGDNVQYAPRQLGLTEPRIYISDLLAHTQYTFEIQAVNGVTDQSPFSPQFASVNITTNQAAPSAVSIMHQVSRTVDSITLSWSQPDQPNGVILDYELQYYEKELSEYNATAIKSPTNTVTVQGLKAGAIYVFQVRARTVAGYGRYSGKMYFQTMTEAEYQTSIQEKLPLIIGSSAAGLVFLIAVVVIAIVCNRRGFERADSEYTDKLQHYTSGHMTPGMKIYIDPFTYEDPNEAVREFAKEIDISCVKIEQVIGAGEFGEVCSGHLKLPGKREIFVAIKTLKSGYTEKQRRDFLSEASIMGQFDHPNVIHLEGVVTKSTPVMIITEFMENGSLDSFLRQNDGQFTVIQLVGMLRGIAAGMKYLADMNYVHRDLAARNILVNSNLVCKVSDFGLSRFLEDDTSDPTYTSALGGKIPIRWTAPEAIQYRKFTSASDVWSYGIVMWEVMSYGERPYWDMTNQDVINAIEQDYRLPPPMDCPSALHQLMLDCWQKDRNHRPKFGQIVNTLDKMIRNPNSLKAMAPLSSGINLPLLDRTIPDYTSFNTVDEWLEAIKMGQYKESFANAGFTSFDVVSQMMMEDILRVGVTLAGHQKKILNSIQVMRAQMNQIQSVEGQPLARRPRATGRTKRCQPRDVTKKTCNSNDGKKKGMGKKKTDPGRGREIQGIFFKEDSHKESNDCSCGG
Sequence of Tyrosine-protein kinase JAK1 (Homo sapiens) (P23458 whole entry, the tested form may be a part): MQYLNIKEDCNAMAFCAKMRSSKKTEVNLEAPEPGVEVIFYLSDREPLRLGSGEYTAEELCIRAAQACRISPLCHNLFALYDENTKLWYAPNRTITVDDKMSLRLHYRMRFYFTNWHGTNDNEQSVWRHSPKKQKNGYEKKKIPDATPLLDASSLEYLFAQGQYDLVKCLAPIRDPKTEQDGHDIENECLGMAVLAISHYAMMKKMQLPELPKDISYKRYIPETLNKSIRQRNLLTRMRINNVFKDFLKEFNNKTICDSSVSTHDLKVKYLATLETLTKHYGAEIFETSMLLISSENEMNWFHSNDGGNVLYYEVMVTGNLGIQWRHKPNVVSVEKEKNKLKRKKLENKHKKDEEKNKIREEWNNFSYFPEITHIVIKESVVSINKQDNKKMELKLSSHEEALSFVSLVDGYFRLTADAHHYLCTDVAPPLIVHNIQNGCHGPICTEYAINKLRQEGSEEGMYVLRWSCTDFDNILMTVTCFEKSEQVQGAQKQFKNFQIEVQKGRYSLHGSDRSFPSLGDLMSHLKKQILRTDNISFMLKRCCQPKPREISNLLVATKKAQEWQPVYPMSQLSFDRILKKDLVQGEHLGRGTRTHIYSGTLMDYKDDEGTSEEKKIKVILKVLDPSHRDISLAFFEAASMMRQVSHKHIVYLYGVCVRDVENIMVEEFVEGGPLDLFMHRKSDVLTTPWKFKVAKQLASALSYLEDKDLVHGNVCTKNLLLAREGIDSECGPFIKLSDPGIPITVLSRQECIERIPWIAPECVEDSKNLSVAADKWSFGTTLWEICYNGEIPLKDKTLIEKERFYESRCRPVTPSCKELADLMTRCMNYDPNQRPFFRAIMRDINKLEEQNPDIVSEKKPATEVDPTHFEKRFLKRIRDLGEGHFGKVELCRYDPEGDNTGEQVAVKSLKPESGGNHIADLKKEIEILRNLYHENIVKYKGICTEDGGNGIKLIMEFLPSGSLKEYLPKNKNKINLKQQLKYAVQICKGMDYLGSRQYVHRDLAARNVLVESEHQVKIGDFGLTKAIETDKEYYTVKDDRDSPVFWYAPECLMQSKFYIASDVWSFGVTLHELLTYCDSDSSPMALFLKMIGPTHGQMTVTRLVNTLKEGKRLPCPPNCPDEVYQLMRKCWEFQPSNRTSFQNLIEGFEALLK
Sequence of Mitogen-activated protein kinase kinase kinase 7 (Homo sapiens) (O43318 whole entry, the tested form may be a part): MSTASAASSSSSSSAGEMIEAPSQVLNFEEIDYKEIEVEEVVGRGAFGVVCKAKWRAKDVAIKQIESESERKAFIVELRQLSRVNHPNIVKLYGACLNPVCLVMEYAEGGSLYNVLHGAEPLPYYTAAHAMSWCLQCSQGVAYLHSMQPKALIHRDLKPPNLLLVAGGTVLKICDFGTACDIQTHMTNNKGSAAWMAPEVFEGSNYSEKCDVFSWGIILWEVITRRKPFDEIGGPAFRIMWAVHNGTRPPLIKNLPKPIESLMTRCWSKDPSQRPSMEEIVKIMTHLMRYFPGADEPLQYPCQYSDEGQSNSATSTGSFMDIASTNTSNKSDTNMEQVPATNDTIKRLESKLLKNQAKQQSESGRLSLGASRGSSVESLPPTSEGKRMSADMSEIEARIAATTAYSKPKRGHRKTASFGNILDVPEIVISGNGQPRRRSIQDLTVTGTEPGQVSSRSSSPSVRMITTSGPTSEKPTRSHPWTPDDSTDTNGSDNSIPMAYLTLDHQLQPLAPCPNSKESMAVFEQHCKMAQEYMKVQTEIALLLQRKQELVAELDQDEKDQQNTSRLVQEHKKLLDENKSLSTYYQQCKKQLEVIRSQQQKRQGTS

Question: For `C=CC(=O)Nc1ccccc1Nc1nc(Nc2ccc(N3CCN(C)CC3)cc2)ncc1C(=O)Nc1c(C)cccc1Cl`, which Activity [1] is on record?
Answer: 100%

Question: And the Activity [2]?
Answer: 100%

Question: And the Activity [3]?
Answer: 59%

Question: What about the Activity [4] of the same molecule?
Answer: 99%

From ChEMBL document CHEMBL4354843, “Structure-Based Design of a Potent and Selective Covalent Inhibitor for SRC Kinase That Targets a P-Loop Cysteine” (J Med Chem, 2020)
